# Only some compounds are listed: those with a hit (about 11% of all), similar ones and a draw of the others.
# G6PDH counter – L. mesenteroides G6PDH inhibition counter-screen. Purified L. mesenteroides G6PDH, diaphorase/resazurin coupled fluorescence, 45 min. inhibition, % at 5 µM. 200,000 compounds, 0.12% hits
# WT yeast gro inh – growth inhibition of WT yeast, mitochondrial fusion screen; mitochondrial fusion phenotypic screen, WT strain; inhibition, % at 10 µM; 190,000 compounds, 2.1% hits; in the data active = inhibition above about 58%; tested in S. cerevisiae
# L major viab – inhibitors of Leishmania major promastigote growth. Leishmania major promastigotes, resazurin fluorescence viability. inhibition, % at 10 µM. 200,000 compounds, 9% hits. AID 1063;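 also: promastigotes grown with compound for 44 hours at 28 °C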
# Diaph inh CS – counter-screen for diaphorase-based assays: diaphorase inhibitors and chemical oxidizers; inhibition, % at 20 µM; diaphorase resazurin-to-resorufin fluorescence, NADH, 16 min; bacterial (C. kluyveri) enzyme, not human; 190,000 compounds, 0.69% hits;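 active = primary screen inhibition at 20 µM above a set limit, cut at about 50% in these data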;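 also: plate controls were DMSO with full reaction for no effect and wells lacking NADH for full effect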
#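 System: Bacterial diaphorase enzyme (C. kluyveri) | Incubation: 16-min room-temperature incubation before reading | Benchmarks: No-NADH positive control and DMSO neutral control | Measured by: Resorufin fluorescence 544/590 nm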
# Diaphorase act – activates diaphorase or chemically reduces, flagging diaphorase assay artifacts. AID 1229. Diaphorase/resazurin coupled assay, resorufin fluorescence, 16 min; active compounds read high; 1 = vehicle wells, 0 = NADH-free wells. 190,000 compounds, 0.005% hits. activation factor at 20 µM;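 active = diaphorase activity raised at least twofold by the compound at 20 µM; inactive = activation factor below 2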
#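 Material: Purified diaphorase enzyme from Clostridium kluyveri | Buffer or medium: 50 mM HEPES pH 7.4 with 4.542 mM MgCl2, 0.005% Tween 20 | Times: 16 min enzyme reaction, ambient temperature | Signal: Red resorufin fluorescence at 544/590 nm excitation/emission | Measure: Increased resorufin signal from activators or reducing compounds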
# Starred values were filed as active, the others as inactive. Rule as the data show it, unless noted: active = inhibition above about 50%; inactive = the rest.
SMILES,G6PDH counter,WT yeast gro inh,L major viab,Diaph inh CS,Diaphorase act
O=C(COC(=O)Cc1ccccc1F)Nc1cccc(S(=O)(=O)NC2=NCCCCC2)c1,7,-5,-3,0,1
O=C(CSc1nnc(-c2ccc(Cl)cc2)n1Cc1ccco1)c1cccs1,-15,-2,80*,31,0.7
CS(=O)(=O)N1CCc2cc(S(=O)(=O)N3CCN(Cc4ccc5c(c4)OCO5)CC3)ccc21,0,-17,89*,4,1
COc1cc(/C=C2\SC(=O)N(c3cccc(Cl)c3)C2=O)cc([N+](=O)[O-])c1O,2,56,-7,64*,0.4
COc1ccc(Nc2c3c(nc4c(-c5ccccc5)c(C)nn24)CCC3)cc1,3,62*,29,19,0.8
CN1CCc2c1nc1ccccc1c2N=C1CCCN1Cc1ccccc1,-2,15,26,45,0.5
CCC(=O)c1ccc(OCCN2CCOCC2)cc1,-17,-3,-4,14,0.9
COc1ccccc1/C=C(/C(=O)OCC(N)=O)c1ccccc1,6,-5,62*,6,0.9
CSc1nc(N2CCOCC2)c2ccccc2n1,-19,13,51*,12,0.9
CCCCNC(=O)CCn1c(=O)c2ccccc2n(Cc2ccc(Cl)cc2)c1=O,2,8,57*,-2,1
CCOc1ccc2[nH]c(=O)c(CN(CCO)C(c3nnnn3C3CCCCC3)C(C)C)cc2c1 (centres undefined),16,0,69*,14,0.9
O=c1c2cn[nH]c2[nH]c(=S)n1-c1ccccc1,7,0,-8,61*,0.4
C(=N\N1CCOCC1)/c1cccs1,-8,-7,-3,16,0.8
Cc1ccc(C(=O)C(OC(=O)CNS(=O)(=O)c2ccccc2)c2ccccc2)cc1 (centres undefined),14,20,-4,30,0.7
O=C(CSc1ncccn1)NCc1cccs1,4,-11,-4,3,1
CCOC(=O)Cn1c(=O)oc2cc(S(=O)(=O)N3CCN(c4ccccn4)CC3)ccc21,8,-1,-7,18,0.8
O=C(CN1CCN(c2ccc(O)cc2)CC1)Nc1cc(S(=O)(=O)N2CCCC2)ccc1Cl,6,-17,42,23,0.8
COc1ccccc1CN1CCCC(C(=O)N(C)Cc2ccccc2)C1 (centres undefined),3,-8,52*,7,0.9
CC(CCc1ccco1)NC(=O)c1cccc2c1C(=O)N(C1CCCCC1)C2 (centres undefined),7,60*,15,10,0.9
CCC(CC)C1=NN2C(=N)/C(=C\c3cc(C)n(-c4cccc(C)c4)c3C)C(=O)N=C2S1,2,6,44,3,1
Cc1c(N=Cc2ccco2)c(=O)n(-c2ccccc2)n1C,1,8,-3,8,0.9
CC(=O)c1ccc(OCC(O)CN2CCN(Cc3ccc4c(c3)OCO4)CC2)cc1 (centres undefined),-18,14,93*,18,0.8
CNC(=O)COc1ccc(Cl)c2cccnc12,7,-19,-5,8,0.9
C=C(C)COc1ccc(-c2ncncc2Oc2ccc(OC)cc2)c(O)c1,2,44,66*,2,1
Cc1ccc(/C=C/C(=O)NC2CCCCCCC2)o1,0,-6,5,20,0.8
SMILES,G6PDH counter,WT yeast gro inh,L major viab,Diaph inh CS,Diaphorase act
COc1ccccc1C(=O)Nc1ccc(CN2CCCCC2)cc1,10,6,8,2,1
O=C(c1ccc(S(=O)(=O)N2CCCC2)cc1)N1CCN(Cc2ccc3c(c2)OCO3)CC1,-1,-12,94*,10,0.9
COc1cc(C(=O)NC(=S)NNC(=O)c2cnccn2)cc(OC)c1OC,-8,-1,100*,51*,0.5
CCN(CC)CCNC(=O)c1ccc(Sc2ccc(C)cc2)c(NC(C)=O)c1,-5,2,-2,-14,1.1
Cc1ccccc1Nc1cc(C(=O)NCc2ccco2)c2ccccc2n1,4,-4,76*,19,0.8
CCN(CC)CCNC(=S)NC(=O)c1cn(-c2ccccc2)nc1-c1ccc(OC)cc1,6,16,91*,2,1
Clc1cccc(/C(Cc2nc3ccccc3[nH]2)=N\Nc2ccccc2)c1,-18,68,40,5,1
CCCCNC(=O)CC1NCCNC1=O (centres undefined),7,-1,3,-10,1.1
O=C(c1ccc(OC2CCN(Cc3ccccn3)CC2)cc1)N1CCCCO1,18,0,67*,23,0.8
O=C1/C(=C/c2ccc(Cl)cc2)NC(=S)N1Cc1cccnc1,-2,22,84*,6,0.9
COc1ccc(-c2cc(C(=O)Nc3cc(S(=O)(=O)N4CCOCC4)ccc3N3CCOCC3)c3ccccc3n2)cc1,-5,-3,65*,9,0.9
